Laboratory results as given in ChEMBL document CHEMBL1156597, “Structure-activity relationship of kahalalide F synthetic analogues” (J Med Chem, 2008).

How the values were obtained:
DU-145 = assay: Cytotoxicity against human DU145 cells after 48 hrs by SRB assay; format: functional, cell-based; conditions: Homo sapiens, DU-145, 48 h; for CC50: read-out: LC50 (the source's name)
Method in brief: (§1)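 Cells grown in RPMI 1640 with 10% FBS and penicillin/streptomycin at 37 °C and 5% CO₂, trypsinized, then seeded at 5 × 10³/well. After 18 h drug-free attachment, samples in DMSO/EtOH/PBS (0.5:0.5:99) were added for 48 h continuous exposure. Cells were fixed with cold TCA (1 h, 4 °C) and stained with SRB (10 min). Tris-solubilized stain read at 490 nm. Triplicate wells, mean ± SD; GI₅₀ derived.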

[1] = Cytotoxicity against human IGROV cells after 48 hrs by SRB assay; format: functional; conditions: for CC50: read-out: LC50 (the source's name); method in brief: as §1
[2] = Cytotoxicity against human IGROV-ET cells after 48 hrs by SRB assay; format: functional; conditions: for CC50: read-out: LC50 (the source's name); method in brief: as §1
SK-BR-3 = assay: Cytotoxicity against human SKBR3 cells after 48 hrs by SRB assay; format: functional; conditions: SK-BR-3, 48 h; for CC50: read-out: LC50 (the source's name); method in brief: as §1
SK-MEL-28 = assay: Cytotoxicity against human SK-MEL-28 cells after 48 hrs by SRB assay; format: functional, cell-based; conditions: Homo sapiens, SK-MEL-28, 48 h; for CC50: read-out: LC50 (the source's name); method in brief: as §1
A549 = assay: Cytotoxicity against human A549 cells after 48 hrs by SRB assay; format: functional, cell-based; conditions: Homo sapiens, A549, 48 h; method in brief: as §1
K562 = assay: Cytotoxicity against human K562 cells after 48 hrs by SRB assay; format: functional; conditions: K562, 48 h; for CC50: read-out: LC50 (the source's name); method in brief: as §1
PANC-1 = assay: Cytotoxicity against human PANC1 cells after 48 hrs by SRB assay; format: functional; conditions: PANC-1, 48 h; for CC50: read-out: LC50 (the source's name); method in brief: as §1
HT-29 = assay: Cytotoxicity against human HT29 cells after 48 hrs by SRB assay; format: functional, cell-based; conditions: Homo sapiens, HT-29, 48 h; for CC50: read-out: LC50 (the source's name); method in brief: as §1
LoVo [3] = assay: Cytotoxicity against human LoVo cells after 48 hrs by SRB assay; format: functional; conditions: for CC50: read-out: LC50 (the source's name)
LoVo [4] = assay: Cytotoxicity against human doxorubicin resistant LoVo cells after 48 hrs by SRB assay; format: functional; conditions: for CC50: read-out: LC50 (the source's name); method in brief: as §1
HeLa = assay: Cytotoxicity against human HeLa cells after 48 hrs by SRB assay; format: functional; conditions: for CC50: read-out: LC50 (the source's name); method in brief: as §1
[5] = Cytotoxicity against human HeLa-APL cells after 48 hrs by SRB assay; format: functional; method in brief: as §1

SMILES	GI50 (DU-145)	GI50 (DU-145; read-out: GI50)	CC50 (DU-145)	GI50 [1]	GI50 ([1]; read-out: GI50)	CC50 [1]	GI50 ([2]; read-out: GI50)	CC50 [2]	GI50 (SK-BR-3)	GI50 (SK-BR-3; read-out: GI50)	CC50 (SK-BR-3)	GI50 (SK-MEL-28)	GI50 (SK-MEL-28; read-out: GI50)	CC50 (SK-MEL-28)	GI50 (A549)	LC50 (A549)	GI50 (A549; read-out: GI50)	GI50 (K562)	TGI (K562)	CC50 (K562)	further results
C/C=C1\NC(=O)[C@H](Cc2cccc(Cl)c2)NC(=O)[C@@H](C(C)C)NC(=O)[C@@H]([C@H](C)CC)NC(=O)[C@H](NC(=O)[C@H](NC(=O)[C@H](CCCN)NC(=O)[C@H]2CCCN2C(=O)[C@H](NC(=O)[C@@H](NC(=O)[C@@H](NC(=O)[C@H](NC(=O)CCCC(C)C)C(C)C)[C@@H](C)O)C(C)C)C(C)C)[C@H](C)CC)[C@H](C)OC(=O)[C@H](C(C)C)NC1=O	0.173 µM	0.1 µM	0.305 µM	0.0447 µM	0.041 µM	0.0485 µM	0.0712 µM	0.163 µM	0.0419 µM	0.0496 µM	0.0483 µM	0.313 µM	0.183 µM	0.738 µM	0.429 µM	0.911 µM	0.194 µM	0.867 µM	1.22 µM	1.73 µM	TGI [2]: 0.097 µM; GI50 (PANC-1): 0.869 µM; TGI (PANC-1): 1.7 µM; CC50 (PANC-1): 1.7 µM; GI50 (HT-29): 0.0402 µM; TGI (HT-29): 0.0425 µM; CC50 (HT-29): 0.153 µM; GI50 (LoVo [3]): 0.0185 µM; TGI (LoVo [3]): 0.0279 µM; CC50 (LoVo [3]): 0.0691 µM; GI50 (LoVo [4]): 0.0408 µM; TGI (LoVo [4]): 0.0357 µM; CC50 (LoVo [4]): 0.34 µM; GI50 (HeLa): 0.0983 µM; TGI (HeLa): 0.131 µM; CC50 (HeLa): 0.256 µM; GI50 [5]: 0.191 µM; LC50 (concentration giving 50% net cell kill) [5]: 0.275 µM; TGI [5]: 0.172 µM
C/C=C1\NC(=O)[C@H](Cc2ccc(Cl)cc2)NC(=O)[C@@H](C(C)C)NC(=O)[C@@H]([C@H](C)CC)NC(=O)[C@H](NC(=O)[C@H](NC(=O)[C@H](CCCN)NC(=O)[C@H]2CCCN2C(=O)[C@H](NC(=O)[C@@H](NC(=O)[C@@H](NC(=O)[C@H](NC(=O)CCCC(C)C)C(C)C)[C@@H](C)O)C(C)C)C(C)C)[C@H](C)CC)[C@H](C)OC(=O)[C@H](C(C)C)NC1=O	0.189 µM	0.112 µM	0.388 µM	0.0629 µM	0.0463 µM	0.112 µM	0.0862 µM	0.175 µM	0.0386 µM	0.0397 µM	0.206 µM	0.393 µM	0.214 µM	0.931 µM	0.473 µM	0.934 µM	0.227 µM	0.696 µM	1.09 µM	1.69 µM	GI50 [2]: 0.122 µM; GI50 (PANC-1): 1.14 µM; TGI (PANC-1): 1.7 µM; CC50 (PANC-1): 1.7 µM; GI50 (HT-29): 0.0365 µM; TGI (HT-29): 0.0735 µM; CC50 (HT-29): 0.143 µM; GI50 (LoVo [3]): 0.0216 µM; TGI (LoVo [3]): 0.055 µM; CC50 (LoVo [3]): 0.0838 µM; GI50 (LoVo [4]): 0.0571 µM; TGI (LoVo [4]): 0.0449 µM; CC50 (LoVo [4]): 0.34 µM; GI50 (HeLa): 0.193 µM; TGI (HeLa): 0.184 µM; CC50 (HeLa): 0.362 µM; GI50 [5]: 0.215 µM; LC50 (concentration giving 50% net cell kill) [5]: 0.286 µM; TGI [5]: 0.186 µM
